{
  "source": "ChEMBL document CHEMBL3992564",
  "about": "“Design and synthesis of novel, potent and selective hypoxanthine analogs as adenosine A1 receptor antagonists and their biological evaluation” (Bioorg Med Chem, 2017)",
  "key": {"Adenosine receptor A1 [1]": {"biological_target": "T1, Adenosine receptor A1 (Homo sapiens, UniProt P30542)", "T1 sequence (P30542 whole entry)": "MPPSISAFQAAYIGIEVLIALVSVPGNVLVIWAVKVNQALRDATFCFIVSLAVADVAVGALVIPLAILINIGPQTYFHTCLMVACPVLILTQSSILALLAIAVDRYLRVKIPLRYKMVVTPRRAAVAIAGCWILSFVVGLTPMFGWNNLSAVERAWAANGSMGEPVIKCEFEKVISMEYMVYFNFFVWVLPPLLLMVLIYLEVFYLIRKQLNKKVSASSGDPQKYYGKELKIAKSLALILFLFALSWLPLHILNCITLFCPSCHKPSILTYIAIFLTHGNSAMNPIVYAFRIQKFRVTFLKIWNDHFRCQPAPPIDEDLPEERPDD", "experiment": "Displacement of [3H]DPCPX from human adenosine A1 receptor expressed in HEK293 cell membranes after 90 mins"}, "[2]": {"biological_target": "T2, Adenosine receptor A2b (Homo sapiens) (UniProt P29275)", "T2 sequence (whole entry)": "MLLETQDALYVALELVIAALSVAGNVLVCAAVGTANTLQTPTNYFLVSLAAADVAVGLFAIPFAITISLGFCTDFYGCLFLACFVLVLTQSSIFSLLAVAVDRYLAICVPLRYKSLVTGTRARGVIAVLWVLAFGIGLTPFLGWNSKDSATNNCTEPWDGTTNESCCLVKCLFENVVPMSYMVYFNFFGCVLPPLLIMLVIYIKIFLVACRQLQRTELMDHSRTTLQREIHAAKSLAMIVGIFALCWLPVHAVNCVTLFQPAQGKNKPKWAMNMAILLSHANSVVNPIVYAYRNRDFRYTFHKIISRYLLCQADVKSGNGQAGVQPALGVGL", "experiment": "Displacement of [3H]MRS-1754 from human adenosine A2B receptor expressed in HEK293 cell membranes at 1 uM after 90 mins relative to control", "how_it_was_run": "(§1)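 Membranes from HEK-293 cells stably transfected with human receptor, pre-treated with adenosine deaminase. Radioligands: 1 nM [3H]DPCPX (A1), 1 nM [3H]ZM241385 (A2A), 1.6 nM [3H]MRS-1754 (A2B), 2 nM [3H]HEMADO (A3). Buffers: Tris pH 7.4 (A1, A2A, A3) or pH 6.5 (A2B), with ADA. Incubated 90 min at room temperature, then filtered. Nonspecific binding defined with 100 µM NECA. Ki from 8 concentrations run in triplicate.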"}, "Adenosine receptor A2a": {"biological_target": "Adenosine receptor A2a (Homo sapiens, UniProt P29274)", "sequence (P29274 whole entry)": "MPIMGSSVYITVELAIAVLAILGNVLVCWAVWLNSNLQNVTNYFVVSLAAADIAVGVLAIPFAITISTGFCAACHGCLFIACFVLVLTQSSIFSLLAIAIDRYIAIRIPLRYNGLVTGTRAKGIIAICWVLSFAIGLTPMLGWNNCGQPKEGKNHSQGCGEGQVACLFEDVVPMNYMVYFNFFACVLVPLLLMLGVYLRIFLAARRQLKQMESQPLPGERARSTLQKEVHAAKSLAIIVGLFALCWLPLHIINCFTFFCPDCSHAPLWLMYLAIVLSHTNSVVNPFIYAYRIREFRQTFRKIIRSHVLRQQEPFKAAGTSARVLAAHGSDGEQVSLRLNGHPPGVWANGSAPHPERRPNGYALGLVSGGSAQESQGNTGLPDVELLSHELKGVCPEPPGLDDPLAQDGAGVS", "experiment": "Displacement of [3H]ZM241385 from human adenosine A2A receptor expressed in HEK293 cell membranes at 1 uM after 90 mins relative to control", "how_it_was_run": "as §1"}, "[3]": {"biological_target": "T3, Adenosine receptor A3 (Homo sapiens) (UniProt P0DMS8)", "T3 sequence (whole entry)": "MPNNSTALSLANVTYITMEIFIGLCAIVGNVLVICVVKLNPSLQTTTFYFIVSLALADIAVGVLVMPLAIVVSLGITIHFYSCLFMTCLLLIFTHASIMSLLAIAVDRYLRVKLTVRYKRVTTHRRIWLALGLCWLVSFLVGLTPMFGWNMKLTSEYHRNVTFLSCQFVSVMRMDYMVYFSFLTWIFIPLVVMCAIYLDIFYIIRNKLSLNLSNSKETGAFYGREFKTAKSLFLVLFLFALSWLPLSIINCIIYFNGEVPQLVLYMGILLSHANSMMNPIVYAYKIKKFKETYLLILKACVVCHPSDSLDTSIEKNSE", "experiment": "Displacement of [3H]HEMADO from human adenosine A3 receptor expressed in HEK293 cell membranes at 1 uM after 90 mins relative to control", "how_it_was_run": "as §1"}, "Adenosine receptor A1 [4]": {"biological_target": "T1, Adenosine receptor A1", "experiment": "Antagonist activity at human adenosine A1 receptor expressed in HEK293 cells assessed as reduction in CPA-mediated inhibition of forskolin-stimulated cAMP level preincubated for 15 mins followed by CPA treatment for 15 mins and subsequent addition of forskolin measured after 30 mins by HTRF assay", "type": "functional, cell-based"}, "[5]": {"biological_target": "T2, Adenosine receptor A2b (Homo sapiens)", "experiment": "Antagonist activity at human adenosine A2B receptor expressed in HEK293 cells assessed as reduction in NECA-induced increase in cAMP level at 1 uM preincubated for 15 mins followed by NECA addition measured after 15 mins by HTRF assay relative to control", "type": "functional, cell-based", "how_it_was_run": "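Overnight HEK-A1 or HEK-A2B cultures were treated with 1 U/mL ADA for 90 min at 37°C. Compound was added for 15 min, then agonist for 15 min (1 nM CPA for A1; 70 nM NECA for A2B) at room temperature in incomplete DMEM with ADA. Rolipram (20 µM) was included for A1 only. cAMP was read by HTRF.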"}, "Liver [6]": {"system": "Liver", "experiment": "Metabolic stability in rat liver microsomes assessed as metabolic rate measured after 30 mins in presence of NADPH", "type": "ADME, microsome", "settings": "0.5 h"}, "Liver [7]": {"system": "Liver", "experiment": "Metabolic stability in human liver microsomes assessed as metabolic rate measured after 30 mins in presence of NADPH", "type": "ADME, microsome", "settings": "0.5 h"}, "[8]": {"experiment": "Metabolic stability in rat liver microsomes assessed as parent compound remaining measured after 30 mins in presence of NADPH", "type": "ADME, microsome", "settings": "read-out: Stability"}, "[9]": {"experiment": "Metabolic stability in human liver microsomes assessed as parent compound remaining measured after 30 mins in presence of NADPH", "type": "ADME, microsome", "settings": "read-out: Stability"}, "CYP1A2": {"biological_target": "T4, CYP1A2 (Homo sapiens, UniProt P05177)", "T4 sequence (P05177 whole entry)": "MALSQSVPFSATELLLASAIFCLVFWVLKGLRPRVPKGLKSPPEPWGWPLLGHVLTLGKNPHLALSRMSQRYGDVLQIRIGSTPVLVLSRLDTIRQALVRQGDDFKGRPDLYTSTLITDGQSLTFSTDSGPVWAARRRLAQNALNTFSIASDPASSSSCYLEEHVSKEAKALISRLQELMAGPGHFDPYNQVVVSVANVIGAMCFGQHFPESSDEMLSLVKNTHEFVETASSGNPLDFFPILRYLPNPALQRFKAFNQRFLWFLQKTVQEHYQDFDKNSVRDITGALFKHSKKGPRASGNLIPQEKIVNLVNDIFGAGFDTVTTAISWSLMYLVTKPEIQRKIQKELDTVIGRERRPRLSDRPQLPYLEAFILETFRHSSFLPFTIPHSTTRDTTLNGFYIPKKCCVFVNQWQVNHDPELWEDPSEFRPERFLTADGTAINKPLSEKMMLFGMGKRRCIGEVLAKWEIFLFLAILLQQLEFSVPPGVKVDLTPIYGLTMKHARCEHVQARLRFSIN", "experiment": "Inhibition of CYP1A2 (unknown origin) at 5 uM relative to control", "type": "ADME"}, "CYP2C9": {"biological_target": "CYP2C9 (Homo sapiens, UniProt P11712)", "sequence (P11712 whole entry)": "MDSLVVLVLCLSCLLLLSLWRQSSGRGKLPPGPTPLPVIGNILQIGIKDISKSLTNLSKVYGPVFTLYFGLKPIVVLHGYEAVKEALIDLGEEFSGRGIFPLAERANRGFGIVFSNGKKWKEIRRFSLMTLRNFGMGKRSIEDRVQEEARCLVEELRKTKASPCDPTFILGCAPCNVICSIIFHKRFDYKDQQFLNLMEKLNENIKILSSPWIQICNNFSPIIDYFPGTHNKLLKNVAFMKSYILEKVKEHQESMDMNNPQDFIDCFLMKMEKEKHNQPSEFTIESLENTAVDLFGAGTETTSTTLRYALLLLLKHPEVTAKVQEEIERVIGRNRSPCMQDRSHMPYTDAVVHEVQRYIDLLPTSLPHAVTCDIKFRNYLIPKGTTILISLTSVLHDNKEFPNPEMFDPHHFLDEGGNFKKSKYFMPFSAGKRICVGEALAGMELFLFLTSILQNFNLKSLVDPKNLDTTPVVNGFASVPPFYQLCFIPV", "experiment": "Inhibition of CYP2C9 (unknown origin) at 5 uM relative to control", "type": "ADME"}, "CYP2C19": {"biological_target": "CYP2C19 (Homo sapiens, UniProt P33261)", "sequence (P33261 whole entry)": "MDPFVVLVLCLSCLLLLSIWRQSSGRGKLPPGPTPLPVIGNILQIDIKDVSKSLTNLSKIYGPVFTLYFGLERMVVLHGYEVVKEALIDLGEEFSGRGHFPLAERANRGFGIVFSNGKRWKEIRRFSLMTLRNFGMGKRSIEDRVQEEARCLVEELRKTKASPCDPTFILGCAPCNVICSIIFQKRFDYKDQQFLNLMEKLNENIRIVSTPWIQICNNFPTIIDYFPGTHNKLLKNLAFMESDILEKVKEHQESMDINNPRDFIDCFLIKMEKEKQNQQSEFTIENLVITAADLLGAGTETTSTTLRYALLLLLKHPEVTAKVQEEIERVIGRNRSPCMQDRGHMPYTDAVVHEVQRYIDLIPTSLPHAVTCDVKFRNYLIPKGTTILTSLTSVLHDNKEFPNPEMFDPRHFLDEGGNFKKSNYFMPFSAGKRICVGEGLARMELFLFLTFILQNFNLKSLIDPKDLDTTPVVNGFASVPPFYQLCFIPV", "experiment": "Inhibition of CYP2C19 (unknown origin) at 5 uM relative to control", "type": "ADME"}, "CYP2D6": {"biological_target": "CYP2D6 (Homo sapiens, UniProt P10635)", "sequence (P10635 whole entry)": "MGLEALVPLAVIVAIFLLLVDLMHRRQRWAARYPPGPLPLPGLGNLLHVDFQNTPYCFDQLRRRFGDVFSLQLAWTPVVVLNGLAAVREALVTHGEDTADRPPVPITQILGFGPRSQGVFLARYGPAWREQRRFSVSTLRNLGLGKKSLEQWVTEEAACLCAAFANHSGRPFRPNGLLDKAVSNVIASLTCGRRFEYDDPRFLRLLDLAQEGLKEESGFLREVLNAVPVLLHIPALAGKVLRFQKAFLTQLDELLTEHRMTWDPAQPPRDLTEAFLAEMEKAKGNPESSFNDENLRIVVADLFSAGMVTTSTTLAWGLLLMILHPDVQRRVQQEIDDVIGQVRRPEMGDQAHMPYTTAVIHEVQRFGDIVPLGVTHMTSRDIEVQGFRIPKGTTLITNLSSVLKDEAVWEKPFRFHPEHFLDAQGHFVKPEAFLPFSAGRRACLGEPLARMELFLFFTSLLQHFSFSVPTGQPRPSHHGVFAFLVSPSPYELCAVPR", "experiment": "Inhibition of CYP2D6 (unknown origin) at 5 uM relative to control", "type": "ADME"}, "CYP3A4": {"biological_target": "CYP3A4 (Homo sapiens, UniProt P08684)", "sequence (P08684 whole entry)": "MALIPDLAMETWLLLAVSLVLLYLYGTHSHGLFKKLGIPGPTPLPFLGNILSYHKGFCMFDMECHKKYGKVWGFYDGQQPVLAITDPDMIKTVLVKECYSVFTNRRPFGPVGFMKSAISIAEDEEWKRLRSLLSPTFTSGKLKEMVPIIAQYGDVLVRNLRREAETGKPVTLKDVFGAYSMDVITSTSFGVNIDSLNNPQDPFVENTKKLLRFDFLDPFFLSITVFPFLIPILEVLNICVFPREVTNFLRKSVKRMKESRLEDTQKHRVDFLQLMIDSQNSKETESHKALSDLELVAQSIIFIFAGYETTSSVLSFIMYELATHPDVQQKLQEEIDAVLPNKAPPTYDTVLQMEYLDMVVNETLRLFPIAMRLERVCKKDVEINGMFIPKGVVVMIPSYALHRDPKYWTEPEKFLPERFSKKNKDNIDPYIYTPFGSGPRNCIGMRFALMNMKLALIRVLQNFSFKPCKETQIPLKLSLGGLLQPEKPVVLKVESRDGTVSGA", "experiment": "Inhibition of CYP3A4 (unknown origin) at 5 uM relative to control", "type": "ADME"}, "[10]": {"experiment": "Protein binding in rat plasma at 5 uM", "type": "ADME, cell-free", "settings": "read-out: PPB (converted)"}, "[11]": {"experiment": "Thermodynamic solubility of the compound in pH 2 solution", "type": "physicochemical", "settings": "read-out: Therm_solubility"}, "[12]": {"experiment": "Thermodynamic solubility of the compound in pH 4 solution", "type": "physicochemical", "settings": "read-out: Therm_solubility"}, "[13]": {"experiment": "Thermodynamic solubility of the compound in pH 7.4 solution", "type": "physicochemical", "settings": "read-out: Therm_solubility"}, "[14]": {"experiment": "AUC (0 to t) in Wistar rat at 3 mg/kg, iv by LC-Ms/MS analysis", "type": "ADME, organism-based", "settings": "in vivo", "how_it_was_run": "(§2)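 Male Wistar rats (230 ± 15 g), fasted overnight with water available. IV dose of 3 mg/kg given by tail vein as a solution (0.6 mg/mL, 5 mL/kg). PO dose of 5 mg/kg given by gavage as a suspension. Blood was collected into K2EDTA at 0.008 (IV only) to 24 h and plasma was spun off. Samples were precipitated with acetonitrile and run on LC/MS/MS. Parameters came from non-compartmental analysis of individual animals, mean of n = 4.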"}, "[15]": {"experiment": "Volume of distribution at steady state in Wistar rat at 3 mg/kg, iv by LC-Ms/MS analysis", "type": "ADME, organism-based", "settings": "in vivo, read-out: Vdss", "how_it_was_run": "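Male Wistar rats (230 ± 15 g), fasted overnight with water available. IV dosing at 3 mg/kg by tail vein as solution (0.6 mg/mL, 5 mL/kg). PO dosing at 5 mg/kg by oral gavage. Serial blood sampling into K2EDTA from 0.008 (IV only) to 24 h. Plasma precipitated with acetonitrile containing internal standard and analysed by LC/MS/MS. Non-compartmental parameters calculated per animal; values are means of n = 4.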"}, "[16]": {"experiment": "Clearance in Wistar rat at 3 mg/kg, iv by LC-Ms/MS analysis", "type": "ADME, organism-based", "settings": "in vivo", "how_it_was_run": "as §2"}, "[17]": {"experiment": "Elimination half life in Wistar rat at 3 mg/kg, iv by LC-Ms/MS analysis", "type": "ADME, organism-based", "settings": "in vivo, read-out: beta t1/2 (converted)", "how_it_was_run": "as §2"}, "[18]": {"experiment": "Drug metabolism assessed as hydroxylation at C-8 cyclopentyl by metabolic soft spot analysis", "type": "physicochemical"}, "[19]": {"experiment": "Drug metabolism assessed as N-oxidation by metabolic soft spot analysis", "type": "physicochemical"}},
  "data": [
    {"smiles": "CCCn1c(OC2CCC(O)C2)nc2nc(C3CCCC3)[nH]c2c1=O", "note": "(stereo not given)", "values": [
      {"measurement": "Ki", "setting": "Adenosine receptor A1 [1]", "value": 57, "unit": "nM"},
      {"measurement": "inhibition", "setting": "[2]", "value": "35 to 41", "unit": "%"},
      {"measurement": "inhibition", "setting": "Adenosine receptor A2a", "value": 0, "unit": "%"},
      {"measurement": "inhibition", "setting": "[3]", "value": 37, "unit": "%"},
      {"measurement": "Ki", "setting": "Adenosine receptor A1 [4]", "value": 9.6, "unit": "nM"},
      {"measurement": "inhibition", "setting": "[5]", "value": 6, "unit": "%"},
      {"measurement": "Drug metabolism", "setting": "Liver [6]", "value": 0.1, "unit": "nmol/min/mg"},
      {"measurement": "Drug metabolism", "setting": "Liver [7]", "value": 0.12, "unit": "nmol/min/mg"},
      {"measurement": "remaining at 0.5 h", "setting": "[8]", "value": 68, "unit": "%"},
      {"measurement": "remaining at 0.5 h", "setting": "[9]", "value": 60, "unit": "%"},
      {"measurement": "inhibition at 5 µM", "setting": "CYP1A2", "value": 5, "unit": "%"},
      {"measurement": "inhibition at 5 µM", "setting": "CYP2C9", "value": 4, "unit": "%"},
      {"measurement": "inhibition at 5 µM", "setting": "CYP2C19", "value": 3, "unit": "%"},
      {"measurement": "inhibition at 5 µM", "setting": "CYP2D6", "value": 0, "unit": "%"},
      {"measurement": "inhibition at 5 µM", "setting": "CYP3A4", "value": 0, "unit": "%"},
      {"measurement": "fraction unbound at 5 µM", "setting": "[10]", "value": 0.2},
      {"measurement": "solubility thermodynamic", "setting": "[11]", "value": 2590, "unit": "µM"},
      {"measurement": "solubility thermodynamic", "setting": "[12]", "value": 276, "unit": "µM"},
      {"measurement": "solubility thermodynamic", "setting": "[13]", "value": 182, "unit": "µM"},
      {"measurement": "AUC(0-t)", "setting": "[14]", "value": 3, "unit": "µM·h"},
      {"measurement": "Vd", "setting": "[15]", "value": 0.8, "unit": "L/kg"},
      {"measurement": "clearance", "setting": "[16]", "value": 48, "unit": "mL/min/kg"},
      {"measurement": "half-life", "setting": "[17]", "value": 18, "unit": "min"},
      {"measurement": "Drug metabolism", "setting": "[18]", "value": "Metabolite_Detected"},
      {"measurement": "Drug metabolism", "setting": "[19]", "value": "Metabolite_Detected"}
    ]}
  ]
}
